Active and inactive are the calls of the source. The calls are words filed in the database; no cut-off is given here.
Key:
[1] = target: T1, UDP-N-acetylmuramoyl-tripeptide--D-alanyl-D-alanine ligase (Streptococcus pneumoniae, UniProt Q9ZHC3); assay: Inhibition of Streptococcus pneumoniae MurF ligase using D-Ala-D-Ala as substrate after 15 mins by malachite green assay
T1 sequence (Q9ZHC3 whole entry): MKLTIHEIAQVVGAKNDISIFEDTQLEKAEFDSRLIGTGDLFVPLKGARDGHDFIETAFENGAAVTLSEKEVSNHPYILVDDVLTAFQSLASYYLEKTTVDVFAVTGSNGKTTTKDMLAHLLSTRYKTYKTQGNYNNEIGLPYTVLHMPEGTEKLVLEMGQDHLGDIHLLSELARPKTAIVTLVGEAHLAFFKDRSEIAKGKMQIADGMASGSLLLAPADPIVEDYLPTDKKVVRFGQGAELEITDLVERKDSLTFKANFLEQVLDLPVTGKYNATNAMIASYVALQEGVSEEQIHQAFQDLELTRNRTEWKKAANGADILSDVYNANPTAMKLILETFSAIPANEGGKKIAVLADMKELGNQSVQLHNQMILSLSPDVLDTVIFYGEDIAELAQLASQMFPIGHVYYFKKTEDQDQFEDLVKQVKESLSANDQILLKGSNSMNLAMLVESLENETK
In short: (§1)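 Purified S. pneumoniae MurF in 50 mM Hepes pH 8.0 with 50 mM MgCl2, 0.005% Triton X-114, 100 µM D-Ala-D-Ala, 50 µM UMtri-L-Lys and 250 µM ATP, with 5% DMSO final. After 15 min at 37 °C, Biomol reagent was added and absorbance read at 650 nm, in duplicate. RA was taken against a 5% DMSO control. IC50 was the 50% RA point from seven concentrations.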

Escherichia coli [2] = assay: Antibacterial activity against Escherichia coli ES100 harboring tolC deletion mutant assessed as growth inhibition by broth microdilution method; assay type: functional
In short: (§2)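 MIC by broth microdilution in Mueller-Hinton broth following CLSI guidelines. ES100 is the tolC derivative of AB734, and SM1411 is the acrAB derivative of 1411; both are efflux-deficient E. coli strains. Growth inhibition was read as the minimum inhibitory concentration.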

Escherichia coli [3] = assay: Antibacterial activity against Escherichia coli 1411 assessed as growth inhibition by broth microdilution method; assay type: functional
In short: (§3)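 MICs by broth microdilution in Mueller-Hinton broth following CLSI guidelines.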

Escherichia coli [4] = assay: Antibacterial activity against Escherichia coli AB734 assessed as growth inhibition by broth microdilution method in presence of polymyxin B nonapeptide; assay type: functional
In short: (§4)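 Broth microdilution MIC in Mueller-Hinton broth per CLSI, run with 4 µg/mL polymyxin B nonapeptide to permeabilize the outer membrane.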

Staphylococcus aureus [5] = assay: Antibacterial activity against Staphylococcus aureus SH1000 assessed as decrease in membrane integrity at 4 times MIC by BacLight assay; assay type: functional, organism-based
In short: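 Membrane damage was measured with the BacLight assay in cells exposed to compound at 4 × MIC and compared with a drug-free control.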

Escherichia coli [6] = assay: Antibacterial activity against Escherichia coli 1411 assessed as growth inhibition by broth microdilution method in presence of polymyxin B nonapeptide; assay type: functional; in short: as §4
Escherichia coli [7] = assay: Antibacterial activity against Escherichia coli SM1411 harboring acrAB deletion mutant assessed as growth inhibition by broth microdilution method; assay type: functional; in short: as §2
[8] = Inhibition of Escherichia coli MurF ligase using D-Ala-D-Ala as substrate after 15 mins by malachite green assay
In short: (§5)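 After 15 min at 37 °C, Biomol reagent was added and phosphate read at 650 nm, in duplicate. RA was taken relative to a 5% DMSO control. IC50 was taken as the concentration giving 50% RA, from seven concentrations.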

Escherichia coli [9] = assay: Antibacterial activity against Escherichia coli AB734 assessed as growth inhibition by broth microdilution method; assay type: functional; in short: as §3
Staphylococcus aureus [10] = assay: Antibacterial activity against Staphylococcus aureus SH1000 assessed as growth inhibition by broth microdilution method; assay type: functional; in short: as §3
[11] = target: T2, UDP-N-acetylmuramoyl-tripeptide--D-alanyl-D-alanine ligase (Streptococcus pneumoniae) (UniProt Q9ZHC3); assay: Inhibition of Streptococcus pneumoniae MurF ligase using D-Ala-D-Ala as substrate assessed as residual activity at 100 uM after 15 mins by malachite green assay; in short: as §1
T2 sequence (whole entry): T1 sequence (Q9ZHC3 whole entry)

Escherichia coli [12] = assay: Inhibition of […] MurF ligase using D-Ala-D-Ala as substrate assessed as residual activity at 100 uM after 15 mins by malachite green assay; in short: as §5
Escherichia coli [13] = assay: Inhibition of […] MurF ligase using D-Ala-D-Ala as substrate assessed as residual activity at 250 uM after 15 mins by malachite green assay; in short: as §5
[14] = target: T2, UDP-N-acetylmuramoyl-tripeptide--D-alanyl-D-alanine ligase (Streptococcus pneumoniae); assay: Inhibition of Streptococcus pneumoniae MurF ligase using D-Ala-D-Ala as substrate assessed as residual activity at 250 uM after 15 mins by malachite green assay; in short: as §1

Row | Activity [11] [%] | Activity (Escherichia coli [12]) [%] | SMILES | IC50 [1] [µM] | MIC (Escherichia coli [2]) [µg/mL] | MIC (Escherichia coli [3]) [µg/mL] | MIC (Escherichia coli [4]) [µg/mL] | Activity (Staphylococcus aureus [5]) | MIC (Escherichia coli [6]) [µg/mL] | MIC (Escherichia coli [7]) [µg/mL] | IC50 [8] [µM] | MIC (Escherichia coli [9]) [µg/mL] | MIC (Staphylococcus aureus [10]) [µg/mL] | Activity (Escherichia coli [13]) [%] | Activity [14] [%]
1 |  |  | COc1ccc(CN2CCc3c(sc(NC(=O)c4cc(OCCN)ccc4Cl)c3C#N)C2)cc1 | 125 | 32 | 128 | 64 | inactive | 64 | 64 | 73 | 128 | 128 |  | 
2 | 81 | 82 | N#Cc1c(NC(=O)c2cc(OCc3ccccc3)ccc2Cl)sc2c1CCCC2 |  |  |  |  |  |  |  |  |  |  |  | 
3 | 102 | 97 | N#Cc1ccc(COc2ccc(Cl)c(C(=O)Nc3sc4c(c3C#N)CCCC4)c2)cc1 |  |  |  |  |  |  |  |  |  |  |  | 
4 | 102 | 97 | N#Cc1c(NC(=O)c2cccc(OCc3ccc(Cl)cc3)c2)sc2c1CCCC2 |  |  |  |  |  |  |  |  |  |  |  | 
5 | 81 | 99 | N#Cc1c(NC(=O)c2cccc(OCC3CCCC3)c2)sc2c1CCCC2 |  |  |  |  |  |  |  |  |  |  |  | 
6 |  |  | Cl.N#Cc1c(NC(=O)c2cc(OCCNC(=N)N)ccc2Cl)sc2c1CCN(Cc1ccccc1)C2 | 55 | 8 | 32 | 16 | inactive | 16 | 32 | 57 | 32 | 8 |  | 
7 |  |  | N#Cc1c(NC(=O)c2cc(OCCNC(=N)N)ccc2Cl)sc2c1CCC(c1ccc(O)cc1)C2 (configuration not stated) |  |  |  |  | inactive |  |  |  |  |  |  | 
8 | 98 | 93 | N#Cc1c(NC(=O)c2cccc(OCCN)c2)sc2c1CCCC2 |  |  |  |  |  |  |  |  |  |  |  | 
9 |  |  | N#Cc1c(NC(=O)c2cc(OCCNC(=O)C(F)(F)F)ccc2Cl)sc2c1CCNC2.O=C(O)C(F)(F)F |  | > 256 | > 256 | > 256 |  | > 256 | > 256 |  | > 256 | > 256 | 91 | 99
10 | 89 | 85 | N#Cc1c(NC(=O)c2cccc(OCn3cccn3)c2)sc2c1CCCC2 |  |  |  |  |  |  |  |  |  |  |  | 
11 |  |  | Cl.N#Cc1ccc(CN2CCc3c(sc(NC(=O)c4cc(OCCNC(=N)N)ccc4Cl)c3C#N)C2)cc1 | 61 | 16 | 128 | 32 | inactive | 32 | 16 | 66 | 256 | 16 |  | 
12 |  |  | COC(=O)c1ccc(CN2CCc3c(sc(NC(=O)c4cc(OCCNC(=N)N)ccc4Cl)c3C#N)C2)cc1.Cl | 37 | 8 | 64 | 32 | inactive | 32 | 16 | 80 | 64 | 8 |  | 

— ChEMBL document CHEMBL3112403, “Design, synthesis and evaluation of second generation MurF inhibitors based on a cyanothiophene scaffold” (Eur J Med Chem, 2014)
